MEP2-GFP yeast: yeast TOR pathway MEP2-GFP modulation; S. cerevisiae MEP2-GFP strain, flow cytometry GFP, 3 h; 100% = DMSO control level; GFP response vs DMSO, % at 10 µM; hit rate 0.51% among 330,000; AID 2016;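 active = GFP response versus DMSO above a set limit, roughly screen mean plus 3 SD, cut at about 180% in these data; inconclusive = fewer than 70 cells counted for a yeast strain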;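 note: median GFP fluorescence of the barcode-gated MEP2-GFP cells per well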
LAP4-GFP MLPCN: yeast TOR pathway LAP4-GFP modulation; AID 2023; hit rate 0.34% among 320,000; GFP response vs DMSO, % at 10 µM; S. cerevisiae LAP4-GFP multiplex, flow cytometry GFP, 3 h; median GFP as percent of DMSO wells;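 active = GFP response vs DMSO above a set limit, about the screen mean plus 3 SD, cut at about 150% in these data; inconclusive = under 70 cell events counted for the yeast strain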
T cell modulator: T cell immune modulators affecting CD8 T cell-vesicle binding. 2C CD8+ T cell-vesicle binding, flow cytometry; stronger effect = lower value. response (vesicle binding), % at 7 µM. hit rate 0.068% among 330,000;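 active = response, share of CD8 T cells binding vesicles, and their 90th percentile fluorescence all below set limits, cut at about 80% in these data, passing the limit was not always enough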;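 note: values below 100% mean blocked vesicle binding to the CD8+ T cells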
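Benchmarks: naked versus QL9-loaded vesicles / Assay system: purified 2C TCR transgenic mouse naive CD8+ T cells / Technique: high-throughput flow cytometry with anti-B7-1 and anti-CD8 staining / Timing: Cell–vesicle co-incubation 1.5 h at 37 °C, staining 20 min on ice / Read-out: percent CD8+ FL2 mean versus row control / Probe or stimulus: QL9-loaded Drosophila micro-vesicles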
AGP1-GFP MLPCN: modulators of TOR pathway AGP1-GFP in S. cerevisiae. S. cerevisiae AGP1-GFP multiplex flow cytometry, 3 h; GFP as percent of DMSO wells. GFP response vs DMSO, % at 10 µM. hit rate 0.02% among 320,000. AID 2066;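 active = GFP response relative to DMSO above a set limit, near screen average plus 3 SD, cut at about 150% in these data; inconclusive = fewer than 70 cells counted for the yeast strain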;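 note: median GFP channel fluorescence of the gated AGP1 strain per well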
CIT2-GFP yeast: alters CIT2-GFP fluorescence in TOR pathway yeast screen | S. cerevisiae CIT2-GFP strain, flow cytometry, 3 h; 100 means same as DMSO wells | AID 2029 | GFP response vs DMSO, % at 10 µM | hit rate 0.065% among 320,000;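 active = GFP response relative to DMSO above a set limit, near the screen mean plus 3 SD, cut at about 150% in these data; inconclusive = Fewer than 70 cells measured for a yeast strain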;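 note: ratio of well median GFP fluorescence to mean of DMSO wells on the plate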
RPL19A TOR yeast: modulators of TOR pathway RPL19A-GFP in S. cerevisiae. percent response vs DMSO, % at 10 µM. AID 2025. S. cerevisiae RPL19A-GFP strain, flow cytometry, 3 h; stronger effect = lower value. hit rate 0.3% among 330,000;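 active = percent response vs DMSO below 50%; inconclusive = fewer than 70 events counted for the yeast strain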;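 note: median channel GFP fluorescence of the barcoded RPL19A-GFP strain; ratio of sample median GFP to plate DMSO average so 100% = DMSO; lower means less RPL19A-GFP as with rapamycin TOR inhibition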
* hit, by the source's call; [ ] = remark or other dose. In the library only some 0.96% were active in any assay of this set; here they are far more common.

How did CCOc1ccc(NC(=O)CSc2nc3ccsc3c(=O)n2CCC(=O)O)cc1 do in these assays?
MEP2-GFP yeast: 88; LAP4-GFP MLPCN: 85; T cell modulator: 377; AGP1-GFP MLPCN: 96; CIT2-GFP yeast: 97; RPL19A TOR yeast: 95

Results for CCC(C)c1c(O)nc(SCC(=O)N2CCCCCC2)[nH]c1=O (configuration not stated) ?
MEP2-GFP yeast: 108; LAP4-GFP MLPCN: 86; T cell modulator: 200; AGP1-GFP MLPCN: 92; CIT2-GFP yeast: 103; RPL19A TOR yeast: 99

How did COc1cc(C2N(Cc3ccccc3)CCN2Cc2ccccc2)ccc1OC(C)=O do in these assays?
MEP2-GFP yeast: 497*[may fluoresce violet]; LAP4-GFP MLPCN: 84; T cell modulator: 266; AGP1-GFP MLPCN: inconclusive; CIT2-GFP yeast: inconclusive; RPL19A TOR yeast: 42*[may fluoresce violet]

Results for CC(=O)C1=C(O)C(=O)N(CCC(=O)O)C1c1cccc(F)c1 (configuration not stated) ?
MEP2-GFP yeast: 200*[may fluoresce violet]; LAP4-GFP MLPCN: 91; T cell modulator: 522; AGP1-GFP MLPCN: 21; CIT2-GFP yeast: inconclusive; RPL19A TOR yeast: 69

Results for Cc1ccc2c(ccc(=S)n2C)c1 ?
MEP2-GFP yeast: 107; LAP4-GFP MLPCN: 110; T cell modulator: 193; AGP1-GFP MLPCN: 109; CIT2-GFP yeast: 112; RPL19A TOR yeast: 100

What do the screens show for `COc1ccc(/C=N/NC(=O)Cn2cnc3ccccc3c2=O)cc1`?
MEP2-GFP yeast: 245*[may fluoresce violet]; LAP4-GFP MLPCN: 79; T cell modulator: 186; AGP1-GFP MLPCN: 22; CIT2-GFP yeast: inconclusive; RPL19A TOR yeast: 49*[may fluoresce violet]

Results for Cc1nc2ccc(S(=O)(=O)NCC(=O)Nc3ccc(F)cc3)cc2s1 ?
MEP2-GFP yeast: 113; LAP4-GFP MLPCN: 98; T cell modulator: inactive; AGP1-GFP MLPCN: 100; CIT2-GFP yeast: 103; RPL19A TOR yeast: 102

What do the screens show for `Cc1cc(C)n2nc(SC(C)C(=O)Nc3ccccc3F)nc2n1` (configuration not stated)?
MEP2-GFP yeast: 108; LAP4-GFP MLPCN: 95; T cell modulator: 209; AGP1-GFP MLPCN: 100; CIT2-GFP yeast: 112; RPL19A TOR yeast: 100

What do the screens show for `CCOC(=O)C(C(=O)OCC)c1c([N+](=O)[O-])c(=O)n2c3c(cccc13)CCC2`?
MEP2-GFP yeast: 97; LAP4-GFP MLPCN: 85; T cell modulator: 296; AGP1-GFP MLPCN: 91; CIT2-GFP yeast: 89; RPL19A TOR yeast: 99

What do the screens show for `Cc1cc(C(=O)OC(C)C(=O)N2CCc3ccccc32)ccc1[N+](=O)[O-]` (configuration not stated)?
MEP2-GFP yeast: 90; LAP4-GFP MLPCN: 94; T cell modulator: 250; AGP1-GFP MLPCN: 95; CIT2-GFP yeast: 83; RPL19A TOR yeast: 89

Results for CC1CCN(S(=O)(=O)c2cccc(C(=O)Nc3nccs3)c2)CC1 ?
MEP2-GFP yeast: 214*; LAP4-GFP MLPCN: 166*; T cell modulator: 466; AGP1-GFP MLPCN: 112; CIT2-GFP yeast: 152*; RPL19A TOR yeast: 105

How did CC(=O)OC[C@]12CC[C@H]3[C@@](C)(CC[C@H]4C(C)(C)CCC[C@]34C)[C@@H]1C[C@@H](C1=CC(=O)O[C@@H]1OC(C)=O)O2 do in these assays?
MEP2-GFP yeast: 103; LAP4-GFP MLPCN: 102; T cell modulator: 0.0*; AGP1-GFP MLPCN: 102; CIT2-GFP yeast: 106; RPL19A TOR yeast: 102

How did O=C(NCc1ccccc1Cl)C1CCN(S(=O)(=O)c2cccs2)CC1 do in these assays?
MEP2-GFP yeast: 205*[may fluoresce violet]; LAP4-GFP MLPCN: 56; T cell modulator: 209; AGP1-GFP MLPCN: inconclusive; CIT2-GFP yeast: inconclusive; RPL19A TOR yeast: 42*[may fluoresce violet]

Results for CC(C)CC(OC(=O)c1nsc(Cl)c1Cl)C(=O)NC1CCCC1 (configuration not stated) ?
MEP2-GFP yeast: 243*[may fluoresce violet]; LAP4-GFP MLPCN: 60; T cell modulator: 192; AGP1-GFP MLPCN: inconclusive; CIT2-GFP yeast: inconclusive; RPL19A TOR yeast: 43*[may fluoresce violet]

Results for CC(=O)NCC(=O)NC(C(=O)Nc1ccc2c(c1)OCCO2)c1ccc(C)cc1 (configuration not stated) ?
MEP2-GFP yeast: inconclusive; LAP4-GFP MLPCN: inconclusive; T cell modulator: 219; AGP1-GFP MLPCN: inconclusive; CIT2-GFP yeast: inconclusive; RPL19A TOR yeast: 40*[may fluoresce violet]

How did CC(=O)N=c1c(C#N)cc2c(=O)n3cccc(C)c3nc2n1Cc1ccco1 do in these assays?
MEP2-GFP yeast: 198*[may fluoresce violet]; LAP4-GFP MLPCN: 97; T cell modulator: 370; AGP1-GFP MLPCN: 15; CIT2-GFP yeast: inconclusive; RPL19A TOR yeast: 55

What do the screens show for `O=C(NCc1n[nH]c(=S)n1-c1cccc(C(F)(F)F)c1)c1ccc(S(=O)(=O)N2CCCCC2)cc1`?
MEP2-GFP yeast: 221*[may fluoresce violet]; LAP4-GFP MLPCN: 59; T cell modulator: 372; AGP1-GFP MLPCN: inconclusive; CIT2-GFP yeast: inconclusive; RPL19A TOR yeast: 26*[may fluoresce violet]

What do the screens show for `COc1cccc2sc(N(CCN(C)C)C(=O)/C=C/c3cccs3)nc12`?
MEP2-GFP yeast: 193*[may fluoresce violet]; LAP4-GFP MLPCN: 91; T cell modulator: 208; AGP1-GFP MLPCN: inconclusive; CIT2-GFP yeast: inconclusive; RPL19A TOR yeast: 52

Results for C=C1C(=O)C=C2CN(C(=O)c3ccccc3)[C@@](Cc3ccc(F)cc3)(C(=O)OC)[C@@H]12 ?
MEP2-GFP yeast: 90; LAP4-GFP MLPCN: 173*; T cell modulator: 291; AGP1-GFP MLPCN: 81; CIT2-GFP yeast: 87; RPL19A TOR yeast: 102

How did Cc1ccc(CNC(=O)Cc2ccc(-c3ccccc3)cc2)cc1 do in these assays?
MEP2-GFP yeast: 105; LAP4-GFP MLPCN: 102; T cell modulator: 155; AGP1-GFP MLPCN: 101; CIT2-GFP yeast: 97; RPL19A TOR yeast: 100

What do the screens show for `CCN(CC)S(=O)(=O)c1ccc2c3c(cccc13)C(=O)N2`?
MEP2-GFP yeast: 100; LAP4-GFP MLPCN: 92; T cell modulator: 0.0*; AGP1-GFP MLPCN: 105; CIT2-GFP yeast: 97; RPL19A TOR yeast: 96

What do the screens show for `COc1ccc(OC)c(NC(=O)c2cccc3c2C(=O)N(C2CCCCC2)C3)c1`?
MEP2-GFP yeast: 161; LAP4-GFP MLPCN: 87; T cell modulator: 237; AGP1-GFP MLPCN: 17; CIT2-GFP yeast: 111; RPL19A TOR yeast: 29*

Results for N#Cc1c(N)n(-c2cccc(C(=O)O)c2)c2nc3ccccc3nc12 ?
MEP2-GFP yeast: 198*[may fluoresce violet]; LAP4-GFP MLPCN: 83; T cell modulator: 157; AGP1-GFP MLPCN: 19; CIT2-GFP yeast: inconclusive; RPL19A TOR yeast: 61

How did COc1ccc(OC)c(C(=O)c2coc3ccc(O)c(CN(C)C)c23)c1 do in these assays?
MEP2-GFP yeast: 100; LAP4-GFP MLPCN: 89; T cell modulator: 258; AGP1-GFP MLPCN: 100; CIT2-GFP yeast: 98; RPL19A TOR yeast: 103

What do the screens show for `O=C(Cn1ncc2c3ccccc3n(Cc3ccccc3)c2c1=O)NCCN1CCOCC1`?
MEP2-GFP yeast: 130; LAP4-GFP MLPCN: 83; T cell modulator: 311; AGP1-GFP MLPCN: inconclusive; CIT2-GFP yeast: inconclusive; RPL19A TOR yeast: 29*[may fluoresce violet]

Results for CCN1CCN(C(CNS(=O)(=O)c2ccccc2)c2cccnc2)CC1 (configuration not stated) ?
MEP2-GFP yeast: 118; LAP4-GFP MLPCN: 101; T cell modulator: 241; AGP1-GFP MLPCN: 99; CIT2-GFP yeast: 108; RPL19A TOR yeast: 104

Compound activity (PubChem)
